Measurements: BindingDB's records for doi:10.1021/jm980408v (University of Kuopio, 1999)

Molecular target: Histamine H3 receptor (Rattus norvegicus, UniProt Q9QYN8)
Test: Affinity for histamine H3 receptor in rat cerebral cortex.
Method in brief: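 Affinity for the H3 receptor measured in an in vitro binding assay by displacement of the radioligand [3H]R-(α)-methylhistamine.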

Histamine H3 receptor, sequence (Q9QYN8 whole entry): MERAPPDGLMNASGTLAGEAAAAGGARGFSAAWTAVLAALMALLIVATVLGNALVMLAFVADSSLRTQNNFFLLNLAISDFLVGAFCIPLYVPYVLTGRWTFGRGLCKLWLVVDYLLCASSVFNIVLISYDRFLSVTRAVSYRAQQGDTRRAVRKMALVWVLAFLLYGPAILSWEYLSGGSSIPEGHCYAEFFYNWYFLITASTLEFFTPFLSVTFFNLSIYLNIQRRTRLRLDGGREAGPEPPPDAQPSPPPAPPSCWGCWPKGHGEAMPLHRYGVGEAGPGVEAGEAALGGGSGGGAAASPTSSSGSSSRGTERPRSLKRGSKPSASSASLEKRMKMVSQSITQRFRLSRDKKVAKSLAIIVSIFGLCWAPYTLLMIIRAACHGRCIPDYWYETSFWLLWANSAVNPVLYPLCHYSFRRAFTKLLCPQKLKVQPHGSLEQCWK

Compound	Ki
COC[C@@H](N)Cc1c[nH]cn1	1250 nM
N[C@@H](COCc1ccc(I)cc1)Cc1c[nH]cn1	199 nM
N[C@@H](CO)Cc1c[nH]cn1	1250 nM
N[C@@H](COCc1ccccc1)Cc1c[nH]cn1	316 nM
N[C@H](COCc1ccc(I)cc1)Cc1c[nH]cn1	251 nM
N[C@@H](COCc1ccc(Br)cc1)Cc1c[nH]cn1	199 nM
N[C@H](CO)Cc1c[nH]cn1 [HISTIDINOL]	251 nM

These reach a lower Ki. Values come first.

Ki	Compound
158 nM	N[C@@H](COCC1CCCCC1)Cc1c[nH]cn1
79.4 nM	N[C@H](COCc1ccc(Br)cc1)Cc1c[nH]cn1
50.1 nM	N[C@H](COCc1ccccc1)Cc1c[nH]cn1
12.6 nM	N[C@H](COCC1CCCCC1)Cc1c[nH]cn1
3.16 nM	c1ccc(COCCCc2c[nH]cn2)cc1 [proxifan]
0.126 nM	Ic1ccc(COCCCc2c[nH]cn2)cc1 [Iodoproxyfan]
